Tests used:
[1] = biological target: T1, RNA-directed RNA polymerase (Hepacivirus hominis, UniProt O39930); assay: Inhibitory concentration required to inhibit HCV RNA dependent RNA polymerase Nonstructural protein 5B in the presence of Mg2+ is determined
[2] = biological target: T1, RNA-directed RNA polymerase; assay: Inhibitory concentration required to inhibit HCV RNA dependent RNA polymerase Nonstructural protein 5B in the presence of Mn2+ is determined
[3] = species on record: Rattus norvegicus; assay: Concentration required for irreversible binding to rat liver microsomes in presence of NADPH with GSH; format: functional
Outline: (§1)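 A tritium-labelled inhibitor was incubated with rat liver microsomes in the presence of NADPH for 4 h. Irreversible covalent binding was read as residual radioactivity bound to microsomal protein, expressed as pmol/mg protein.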

[4] = species on record: Rattus norvegicus; assay: Concentration required for irreversible binding to rat liver microsomes in presence of NADPH without GSH; format: functional; outline: as §1
[5] = biological target: Human immunodeficiency virus type 1 reverse transcriptase (Human immunodeficiency virus 1, UniProt Q72547); assay: Inhibitory concentration required to inhibit HIV-RT is determined
[6] = biological target: Human immunodeficiency virus type 1 integrase (Human immunodeficiency virus 1, UniProt Q7ZJM1); assay: Inhibitory concentration required to inhibit HIV-integrase is determined
[7] = biological target: DNA polymerase I (Escherichia coli, UniProt P00582); assay: Inhibitory concentration required to inhibit Klenow DNA-dependent DNA polymerase
Chain of DNA polymerase I (P00582 whole entry): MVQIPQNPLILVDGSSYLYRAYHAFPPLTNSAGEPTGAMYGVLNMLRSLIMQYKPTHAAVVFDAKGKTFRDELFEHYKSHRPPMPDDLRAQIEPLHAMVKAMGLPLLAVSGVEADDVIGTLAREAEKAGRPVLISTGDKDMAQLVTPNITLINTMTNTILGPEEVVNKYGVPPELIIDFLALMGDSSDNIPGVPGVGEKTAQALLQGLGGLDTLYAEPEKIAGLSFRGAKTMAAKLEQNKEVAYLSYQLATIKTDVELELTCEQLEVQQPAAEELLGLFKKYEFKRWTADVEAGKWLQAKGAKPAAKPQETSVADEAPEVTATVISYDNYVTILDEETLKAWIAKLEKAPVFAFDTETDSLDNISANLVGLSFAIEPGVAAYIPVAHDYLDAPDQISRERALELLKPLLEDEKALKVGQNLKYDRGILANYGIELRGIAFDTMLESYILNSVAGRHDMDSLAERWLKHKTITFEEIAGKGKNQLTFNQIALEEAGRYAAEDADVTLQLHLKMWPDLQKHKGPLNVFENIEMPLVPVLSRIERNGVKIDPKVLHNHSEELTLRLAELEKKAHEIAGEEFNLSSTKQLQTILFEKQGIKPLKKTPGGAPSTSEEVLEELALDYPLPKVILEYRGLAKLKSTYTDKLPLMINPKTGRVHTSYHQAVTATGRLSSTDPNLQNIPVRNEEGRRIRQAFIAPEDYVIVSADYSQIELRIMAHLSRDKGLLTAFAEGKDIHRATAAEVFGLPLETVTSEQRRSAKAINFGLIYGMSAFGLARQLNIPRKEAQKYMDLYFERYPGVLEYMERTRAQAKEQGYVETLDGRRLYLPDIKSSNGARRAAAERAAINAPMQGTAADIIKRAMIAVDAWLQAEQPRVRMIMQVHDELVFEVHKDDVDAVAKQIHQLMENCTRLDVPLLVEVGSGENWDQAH

T1 sequence (O39930 whole entry): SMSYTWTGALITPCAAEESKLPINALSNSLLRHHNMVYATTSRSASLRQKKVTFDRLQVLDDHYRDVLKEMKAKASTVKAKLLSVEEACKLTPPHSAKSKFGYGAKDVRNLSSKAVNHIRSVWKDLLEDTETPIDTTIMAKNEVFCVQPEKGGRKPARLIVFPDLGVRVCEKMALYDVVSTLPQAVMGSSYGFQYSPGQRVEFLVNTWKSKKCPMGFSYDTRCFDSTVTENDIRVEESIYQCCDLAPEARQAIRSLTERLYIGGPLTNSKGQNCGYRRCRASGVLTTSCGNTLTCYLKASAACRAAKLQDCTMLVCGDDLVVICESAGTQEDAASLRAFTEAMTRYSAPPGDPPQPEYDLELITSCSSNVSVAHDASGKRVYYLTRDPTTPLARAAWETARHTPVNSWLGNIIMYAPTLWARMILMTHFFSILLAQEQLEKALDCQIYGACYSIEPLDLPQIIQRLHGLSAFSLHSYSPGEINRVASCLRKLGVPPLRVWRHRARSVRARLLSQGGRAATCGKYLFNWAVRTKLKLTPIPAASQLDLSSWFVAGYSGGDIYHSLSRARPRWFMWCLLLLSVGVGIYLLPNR
Chain of Human immunodeficiency virus type 1 integrase (Q7ZJM1 whole entry): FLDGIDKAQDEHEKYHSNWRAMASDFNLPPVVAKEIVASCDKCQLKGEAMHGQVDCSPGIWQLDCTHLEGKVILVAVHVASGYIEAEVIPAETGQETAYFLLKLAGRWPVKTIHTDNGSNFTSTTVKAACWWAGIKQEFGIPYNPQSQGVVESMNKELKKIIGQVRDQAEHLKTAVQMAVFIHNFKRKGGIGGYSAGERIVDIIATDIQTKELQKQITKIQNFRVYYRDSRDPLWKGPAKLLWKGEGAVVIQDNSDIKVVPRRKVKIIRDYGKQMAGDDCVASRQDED

Question: Which results are given for COC(=O)c1nc(-c2ccc(Cl)cc2)[nH]c(=O)c1O?
Answer: IC50 [1]: > 100 µM; IC50 [2]: 30 µM

Question: Which IC50 [1] does the source give for O=c1[nH]c(-c2cccc(O)c2)ncc1O here?
Answer: > 50 µM

Question: And the IC50 [2]?
Answer: > 50 µM

Question: How did the IC50 [1] turn out when COc1nc(-c2cccc(O)c2)nc(C(=O)O)c1O was run?
Answer: > 50 µM

Question: And the IC50 [2]?
Answer: > 50 µM

Question: With COc1c(C(=O)O)nc(-c2ccc(Cl)cc2)[nH]c1=O as the compound, how does the IC50 [1] read?
Answer: > 50 µM

Question: What about the IC50 [2] of the same compound?
Answer: > 50 µM

Question: What does the source list for Cn1c(-c2cccc(O)c2)nc(C(=O)O)c(O)c1=O?
Answer: IC50 [1]: 6 µM; IC50 [2]: 1 µM

Question: What does the source list for O=C(O)C(=O)/C=C(\O)c1ccccc1?
Answer: Activity [3]: > 400 pmol/mg; Activity [4]: > 400 pmol/mg

Question: For O=C(O)c1nc(-c2cccc(OCc3ccccc3)c2)[nH]c(=O)c1O, which IC50 [5] is on record?
Answer: > 100 µM

Question: What about the IC50 [6] of the same compound?
Answer: > 50 µM

Question: What about the IC50 [7] of the same compound?
Answer: > 100 µM

Question: What about the IC50 [1] of the same compound?
Answer: 15 µM

Question: What about the IC50 [2] of the same compound?
Answer: 1 µM

Question: Which results are given for O=C(O)c1nc(-c2ccc(Cl)cc2)[nH]c(=O)c1O?
Answer: IC50 [5]: 23 µM; IC50 [6]: > 50 µM; IC50 [7]: > 100 µM; IC50 [1]: 29 µM; IC50 [2]: 1.4 µM

Question: Which IC50 [5] does the source give for O=C(O)c1nc(-c2ccccc2)nc(O)c1O here?
Answer: > 100 µM

Question: And the IC50 [6]?
Answer: > 50 µM

Question: What about the IC50 [7] of the same compound?
Answer: > 100 µM

Question: And the IC50 [2]?
Answer: 2.3 µM

Question: What about the Activity [3] of the same compound?
Answer: < 2 pmol/mg

Question: And the Activity [4]?
Answer: < 2 pmol/mg

Question: What does the source list for O=C(O)c1nc(-c2cccc(O)c2)nc(O)c1O?
Answer: IC50 [5]: > 100 µM; IC50 [6]: > 50 µM; IC50 [7]: > 100 µM; IC50 [1]: 5.8 µM; IC50 [2]: 0.6 µM
